Laboratory results: ChEMBL document CHEMBL5104186, “Structure-Activity Relationship and Neuroprotective Activity of 1,5-Dihydro-2H-naphtho[1,2-b][1,4]diazepine-2,4(3H)-diones as P2X4 Receptor Antagonists” (J Med Chem, 2022)
Activity calls are given as the source filed them. The rule behind the calls is not given here.

Assays:
[1] = target: T1, P2X purinoceptor 1 (Homo sapiens) (UniProt P51575); experiment: Antagonist activity at human P2X1R transfected in CHO-K1 cells at 30 uM preincubated for 30 mins followed by alpha,beta-meATP addition by […] based assay relative to control; assay type: cell-based; parameters: scale not given: the % may be the effect or the level left
T1 sequence (whole entry): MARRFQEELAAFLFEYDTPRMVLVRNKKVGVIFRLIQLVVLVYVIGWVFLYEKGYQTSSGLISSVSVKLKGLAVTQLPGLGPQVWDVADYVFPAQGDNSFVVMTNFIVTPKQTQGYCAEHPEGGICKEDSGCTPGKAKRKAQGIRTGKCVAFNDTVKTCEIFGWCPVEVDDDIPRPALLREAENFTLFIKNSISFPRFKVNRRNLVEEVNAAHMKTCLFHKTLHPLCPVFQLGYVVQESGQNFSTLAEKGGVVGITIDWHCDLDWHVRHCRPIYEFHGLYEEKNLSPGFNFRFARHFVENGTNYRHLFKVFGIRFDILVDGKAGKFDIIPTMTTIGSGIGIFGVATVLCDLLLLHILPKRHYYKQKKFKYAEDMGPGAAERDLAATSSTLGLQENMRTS

[2] = target: T2, P2X purinoceptor 3 (Homo sapiens) (UniProt P56373); experiment: Antagonist activity at human P2X3R transfected in CHO-K1 cells at 30 uM preincubated for 30 mins followed by alpha,beta-meATP addition by fluorescence based assay relative to control; assay type: cell-based; parameters: scale not given: the % may be the effect or the level left
T2 sequence (whole entry): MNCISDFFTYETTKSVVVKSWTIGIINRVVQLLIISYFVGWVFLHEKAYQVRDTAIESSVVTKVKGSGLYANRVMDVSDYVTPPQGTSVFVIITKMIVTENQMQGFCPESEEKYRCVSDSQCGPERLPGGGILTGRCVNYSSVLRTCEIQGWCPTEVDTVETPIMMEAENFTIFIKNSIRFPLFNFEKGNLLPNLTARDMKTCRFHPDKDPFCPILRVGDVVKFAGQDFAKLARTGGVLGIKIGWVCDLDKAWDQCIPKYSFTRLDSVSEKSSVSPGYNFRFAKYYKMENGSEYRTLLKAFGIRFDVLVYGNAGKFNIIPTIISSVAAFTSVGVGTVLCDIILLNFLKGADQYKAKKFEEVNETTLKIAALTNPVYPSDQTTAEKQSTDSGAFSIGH

[3] = target: P2X2/P2X3 heterotrimeric receptor (Homo sapiens) (UniProt Q9UBL9+P56373); experiment: Antagonist activity at human P2X2/3R transfected in CHO-K1 cells at 30 uM preincubated for 30 mins followed by alpha,beta-meATP addition by fluorescence based assay relative to control; assay type: cell-based; parameters: scale not given: the % may be the effect or the level left
[4] = target: T3, P2X purinoceptor 4 (Homo sapiens) (UniProt Q99571); experiment: Antagonist activity at human P2X4R transfected in HEK293 cells at 30 uM preincubated for 30 mins followed by CTP addition by fluorescence based assay relative to control; assay type: cell-based; parameters: scale not given: the % may be the effect or the level left
T3 sequence (whole entry): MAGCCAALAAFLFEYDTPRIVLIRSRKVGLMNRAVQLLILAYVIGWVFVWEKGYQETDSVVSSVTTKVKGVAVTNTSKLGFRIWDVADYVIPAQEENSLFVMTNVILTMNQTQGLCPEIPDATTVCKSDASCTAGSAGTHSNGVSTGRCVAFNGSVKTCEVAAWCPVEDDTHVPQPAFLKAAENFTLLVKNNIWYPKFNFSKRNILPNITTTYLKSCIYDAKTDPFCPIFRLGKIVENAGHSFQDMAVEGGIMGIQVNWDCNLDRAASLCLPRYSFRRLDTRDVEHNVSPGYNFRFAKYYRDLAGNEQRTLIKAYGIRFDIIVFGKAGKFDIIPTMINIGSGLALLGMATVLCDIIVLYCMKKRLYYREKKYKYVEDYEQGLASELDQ

Mus musculus [5] = experiment: Neuroprotective activity in Wild type C57B/6 mouse model of middle cerebral artery occlusion assessed as reduction in hemispheric infract size at 5 mg/kg/day administered for 3 days; assay type: functional, organism-based; settings: time 3.0 day
Summary of the method: (§1)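 C57B/6 mice (8–12-week-old males; 12–13-month-old mice in one study) underwent MCAO (filament, laser Doppler confirmation, 37 °C). At reperfusion a subcutaneous Alzet pump was implanted, giving 0.5–3.0 or 5.0 mg/kg/day for 3 days; vehicle was PBS. At day 3, TTC-stained coronal sections were scored blind, with edema-corrected (Swanson) infarct volume as % of contralateral. Mean ± S.D.; n = 5–6.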

P2X purinoceptor 4 [6] = target: T4, P2X purinoceptor 4 (Homo sapiens, UniProt Q99571); experiment: Antagonist activity at human P2X4R transfected in HEK293 cells preincubated for 30 mins followed by CTP addition by fluorescence based assay; assay type: cell-based
T4 sequence (Q99571 whole entry): T3 sequence (whole entry)

Mus musculus [7] = experiment: Neuroprotective activity in Wild type C57B/6 mouse model of middle cerebral artery occlusion assessed as reduction in tissue atrophy at […] administered for 3 days measured after 35 days by CV staining based assay; assay type: functional, organism-based; settings: time 3.0 day
[8] = Effect on locomotor activity in C57B/6 mouse model of middle cerebral artery occlusion at 1.5 to 3 mg/kg/day measured over 4 weeks after stroke by open field test; assay type: toxicity, organism-based; settings: in vivo, 672 h, dose 1.5-3 mg/kg/day
Summary of the method: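 C57B/6 mice underwent MCAO and received a subcutaneous Alzet minipump (vehicle 1× PBS) at reperfusion, delivering compound for 3 days. Open-field test: 10 min exploration of a 16″ acrylic box at several time points; total beam breaks recorded. Mean ± S.D.; n = 8–15/group, both sexes.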

MDM [9] = experiment: Inhibition of ATP-induced calcium influx in human monocytes derived macrophages assessed as decrease in calcium altitude at 0.6 uM preincubated for 15 mins followed by ATP addition and measured upto 4 mins by laser scanning confocal microscopic analysis; assay type: functional, cell-based; settings: time <= 19.0 min
Summary of the method: (§2)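 Monocytes matured into macrophages with GM-CSF (5 ng/mL) for 5–7 days, then seeded 10^4 cells/dish for ≥24 h. Calbryte 590 AM loaded for 60 min in HBSS/HEPES. Cells pretreated 15 min with 0–3 μM compound, then 50 μM ATP added; confocal images taken every 6 s for up to 4 min. Read-out is peak cytosolic Ca2+ amplitude (F/F0). Mean ± SEM; ANOVA with Tukey.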

Mus musculus [10] = experiment: Neuroprotective activity in Wild type C57B/6 mouse model of middle cerebral artery occlusion assessed as reduction in hemispheric infract size at 0.5 to 3 mg/kg/day administered for 3 days; assay type: functional, organism-based; settings: dose 0.5-3 mg/kg/day, time 3.0 day; summary of the method: as §1
Mus musculus [11] = experiment: Improvement in learning and memory in C57B/6 mouse model of middle cerebral artery occlusion at 3 mg/kg measured after 4 weeks post stroke by NORT; assay type: functional, organism-based
Summary of the method: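 Middle-aged C57B/6 mice (both sexes) underwent MCAO and received a 3-day subcutaneous minipump infusion from reperfusion (vehicle PBS). NORT was run 4 weeks post-stroke: 1 h acclimatisation, 10 min habituation, 10 min trial with two identical objects, then a test 24 h later with one novel object. Discrimination index = (TN − TF)/(TN + TF). One-way ANOVA with Tukey; n = 5–11/group.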

MDM [12] = experiment: Inhibition of ATP-induced calcium influx in human monocytes derived macrophages preincubated for 15 mins followed by ATP addition and measured upto 4 mins by laser scanning confocal microscopic analysis; assay type: functional, cell-based; settings: dose 0.6-3 µM, time <= 19.0 min, DDE = dose-dependent effect; summary of the method: as §2
Mus musculus [13] = experiment: Neuroprotective activity in Wild type C57B/6 mouse model of middle cerebral artery occlusion assessed as reduction in cortical infract volume at […] administered for 3 days; assay type: functional, organism-based; settings: time 3.0 day
D(3) dopamine receptor = D(3) dopamine receptor (Homo sapiens, UniProt P35462); experiment: Binding affinity to human D3 dopamine receptor
Sequence of D(3) dopamine receptor (P35462 whole entry): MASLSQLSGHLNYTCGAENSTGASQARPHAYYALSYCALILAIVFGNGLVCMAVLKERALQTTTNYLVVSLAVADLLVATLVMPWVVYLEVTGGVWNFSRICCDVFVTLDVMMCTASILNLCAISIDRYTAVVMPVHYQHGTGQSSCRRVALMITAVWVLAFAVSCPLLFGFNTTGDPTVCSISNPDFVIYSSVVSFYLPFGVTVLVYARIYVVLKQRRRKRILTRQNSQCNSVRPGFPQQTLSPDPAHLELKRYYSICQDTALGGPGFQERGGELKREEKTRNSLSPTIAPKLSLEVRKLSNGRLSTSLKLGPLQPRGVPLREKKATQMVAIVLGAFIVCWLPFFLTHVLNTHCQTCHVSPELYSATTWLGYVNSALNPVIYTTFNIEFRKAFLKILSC
Summary of the method: (§3)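 Off-target radioligand binding was run by the NIMH Psychoactive Drug Screening Program across 45 receptors, channels and transporters. Ki in nM, given as mean ± SEM.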

Mus musculus [14] = experiment: Neuroprotective activity in Wild type C57B/6 mouse model of middle cerebral artery occlusion assessed as reduction in infract damage at […] administered for 3 days by TTC staining based assay; assay type: functional, organism-based; settings: time 3.0 day
[15] = target: T5, 5-hydroxytryptamine receptor 2C (Homo sapiens, UniProt P28335); experiment: Binding affinity to human 5HT2C serotonin receptor; summary of the method: as §3
T5 sequence (P28335 whole entry): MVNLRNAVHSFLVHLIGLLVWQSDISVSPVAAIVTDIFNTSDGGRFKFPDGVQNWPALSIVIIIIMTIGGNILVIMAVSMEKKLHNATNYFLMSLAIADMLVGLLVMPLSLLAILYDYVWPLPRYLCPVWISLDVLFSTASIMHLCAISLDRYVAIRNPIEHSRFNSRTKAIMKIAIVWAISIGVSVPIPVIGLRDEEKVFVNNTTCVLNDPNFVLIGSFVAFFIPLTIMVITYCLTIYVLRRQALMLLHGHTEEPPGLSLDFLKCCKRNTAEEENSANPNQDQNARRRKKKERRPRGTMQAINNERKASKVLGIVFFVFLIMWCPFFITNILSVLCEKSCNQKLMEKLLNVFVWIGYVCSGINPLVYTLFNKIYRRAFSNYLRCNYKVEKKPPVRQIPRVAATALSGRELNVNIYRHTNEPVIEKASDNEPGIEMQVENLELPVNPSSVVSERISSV

P2X purinoceptor 4 [16] = target: T6, P2X purinoceptor 4 (Rattus norvegicus, UniProt P51577); experiment: Antagonist activity at rat P2X4R expressed in HEK293 cells preincubated for 2 mins followed by ATP addition and measured after 4 mins; assay type: cell-based
T6 sequence (P51577 whole entry): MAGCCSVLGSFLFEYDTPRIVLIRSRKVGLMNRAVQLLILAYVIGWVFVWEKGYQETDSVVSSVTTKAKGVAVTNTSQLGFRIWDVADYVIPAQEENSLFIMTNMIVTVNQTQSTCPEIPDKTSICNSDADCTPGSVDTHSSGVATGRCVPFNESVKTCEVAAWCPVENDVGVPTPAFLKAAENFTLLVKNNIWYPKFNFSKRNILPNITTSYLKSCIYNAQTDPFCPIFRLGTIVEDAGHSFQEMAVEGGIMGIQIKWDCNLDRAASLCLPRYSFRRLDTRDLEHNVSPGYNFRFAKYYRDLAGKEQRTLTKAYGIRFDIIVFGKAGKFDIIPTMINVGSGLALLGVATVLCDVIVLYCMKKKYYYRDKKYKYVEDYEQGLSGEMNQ

| Compound | Activity [1] | Activity [2] | Activity [3] | Activity [4] | further results |
| --- | --- | --- | --- | --- | --- |
| Cc1cc(-c2noc(=S)[nH]2)cc(N2C(=O)CC(=O)Nc3c2ccc2ccccc32)c1 | 16% | 12% | 5% |  |  |
| CCc1cc2c(c3ccccc13)NC(=O)CC(=O)N2c1cccc(-c2noc(=S)[nH]2)c1 | 6% | 6% | 10% |  |  |
| CC(=O)NCc1ccc2ccc3c(c2c1)NC(=O)CC(=O)N3c1cccc(-c2noc(=S)[nH]2)c1 | 26% | 9% | -5% | 16% |  |
| O=C1CC(=O)N(c2cncc(-c3noc(=S)[nH]3)c2)c2ccc3ccccc3c2N1 | 15% | 6% | 25% |  |  |
| Cc1ccc2c3c(ccc2c1)N(c1cccc(-c2noc(=S)[nH]2)c1)C(=O)CC(=O)N3 |  |  |  |  | Activity (Mus musculus [5]): Active |
| O=C1CC(=O)N(c2cccc(-c3noc(=S)[nH]3)c2)c2cc(-c3ccccc3)c3ccccc3c2N1 | 14% | 11% | 10% |  | IC50 (P2X purinoceptor 4 [6]): 20.7 µM |
| NCc1ccc2ccc3c(c2c1)NC(=O)CC(=O)N3c1cccc(-c2noc(=S)[nH]2)c1 | 8% | 9% | 0% | 9% |  |
| CCN(CC)CC.O=C1CC(=O)N(c2ccnc(-c3noc(=S)[nH]3)c2)c2ccc3ccccc3c2N1 |  |  |  |  | Activity (Mus musculus [7]): Active; Activity [8]: Non-Toxic; inhibition (MDM [9]): Active; Activity (Mus musculus [10]): Active; Activity (Mus musculus [11]): Active; inhibition (MDM [12]): Dde; Activity (Mus musculus [13]): Active; Ki (D(3) dopamine receptor): 0.00077 µM; Activity (Mus musculus [14]): Active; Ki [15]: 0.006 µM |
| [N-]=[N+]=NCc1ccc2c(Br)cc3c(c2c1)NC(=O)CC(=O)N3c1cccc(-c2noc(=S)[nH]2)c1 | -13% | 15% | -4% | 8% |  |
| O=C1CN=C(c2cccc(Br)c2)c2oc3ccccc3c2N1 |  |  |  |  | IC50 (P2X purinoceptor 4 [16]): 0.75 µM |
| O=C1CC(=O)N(c2cc(-c3noc(=S)[nH]3)ccn2)c2ccc3ccccc3c2N1 | 18% | 18% | -6% |  |  |
| O=C1CC(=O)N(c2cccc(-c3noc(=S)[nH]3)c2)c2cc(C#Cc3ccccc3)c3ccccc3c2N1 | 14% | 7% | 5% | -4% |  |
| CCCCC#Cc1cc2c(c3ccccc13)NC(=O)CC(=O)N2c1cccc(-c2noc(=S)[nH]2)c1 | 16% | 18% | 1% | 15% |  |
| [N-]=[N+]=NCc1ccc2ccc3c(c2c1)NC(=O)CC(=O)N3c1cccc(-c2noc(=S)[nH]2)c1 | 8% | 13% | 4% | 6% |  |
| O=C1CC(=O)N(c2cccc(-c3noc(=S)[nH]3)c2)c2cc(C#Cc3cccnc3)c3ccccc3c2N1 | 9% | 9% | 13% | 34% |  |
| [N-]=[N+]=NCc1ccc2c3c(ccc2c1)N(c1cccc(-c2noc(=S)[nH]2)c1)C(=O)CC(=O)N3 | -5% | 0% | 2% |  | IC50 (P2X purinoceptor 4 [6]): 21.3 µM |
| O=C1CC(=O)N(c2cccc(-c3noc(=S)[nH]3)n2)c2ccc3ccccc3c2N1 | 31% | 17% | 15% |  |  |
| Cc1ccc2c(Br)cc3c(c2c1)NC(=O)CC(=O)N3c1cccc(-c2noc(=S)[nH]2)c1 | -2% | 17% | -5% |  | IC50 (P2X purinoceptor 4 [6]): 11.8 µM |
